# Assay results taken from ChEMBL document CHEMBL3751813, “Nonpeptidic Amphiphilic Xanthone Derivatives: Structure-Activity Relationship and Membrane-Targeting Properties” (J Med Chem, 2016).
# Test system: Staphylococcus aureus
# Test: Antibacterial activity against clinical isolates of Staphylococcus aureus DM4001R after 24 hrs by […]
# Format: functional
# Settings: not given
row,Compound,MIC [µg/mL]
1,COc1c(OCCCCN2CCSCC2)cc2oc3cc(OCCCCN4CCSCC4)c(CC=C(C)C)c(O)c3c(=O)c2c1CC=C(C)C,> 50
2,COc1c(OCCCCn2ccnc2)cc2oc3cc(OCCCCn4ccnc4)c(CC=C(C)C)c(O)c3c(=O)c2c1CC=C(C)C,> 50
3,COc1c(OCCCCN2CCCC2)cc2oc3cc(OCCCCN4CCCC4)c(CC=C(C)C)c(O)c3c(=O)c2c1CC=C(C)C,1.56
4,CCN(C)CCCCOc1cc2oc3cc(OCCCCN(C)CC)c(OC)c(CC=C(C)C)c3c(=O)c2c(O)c1CC=C(C)C,1.56
5,CCCN(CCC)CCCCOc1cc2oc3cc(OCCCCN(CCC)CCC)c(OC)c(CC=C(C)C)c3c(=O)c2c(O)c1CC=C(C)C,25
6,CCCCN(C)CCCCOc1cc2oc3cc(OCCCCN(C)CCCC)c(OC)c(CC=C(C)C)c3c(=O)c2c(O)c1CC=C(C)C,50
7,CCCCN(CC)CCCCOc1cc2oc3cc(OCCCCN(CC)CCCC)c(OC)c(CC=C(C)C)c3c(=O)c2c(O)c1CC=C(C)C,12.5
8,COc1c(OCCCCNC(=N)N)cc2oc3cc(OCCCCNC(=N)N)c(CC=C(C)C)c(O)c3c(=O)c2c1CC=C(C)C,3.12

# Test system: not listed separately
# Test: Selectivity index, ratio of HC50 for hemolytic activity against New Zealand white rabbit RBC to MIC for clinical isolates of Staphylococcus aureus DM4001
# Settings: not given
row,Compound,Selectivity ratio
1,COc1c(OCCCCN2CCCC2)cc2oc3cc(OCCCCN4CCCC4)c(CC=C(C)C)c(O)c3c(=O)c2c1CC=C(C)C,16
2,CCN(C)CCCCOc1cc2oc3cc(OCCCCN(C)CC)c(OC)c(CC=C(C)C)c3c(=O)c2c(O)c1CC=C(C)C,16.1
3,CCCN(CCC)CCCCOc1cc2oc3cc(OCCCCN(CCC)CCC)c(OC)c(CC=C(C)C)c3c(=O)c2c(O)c1CC=C(C)C,> 8
4,CCCCN(C)CCCCOc1cc2oc3cc(OCCCCN(C)CCCC)c(OC)c(CC=C(C)C)c3c(=O)c2c(O)c1CC=C(C)C,1.2
5,CCCCN(CC)CCCCOc1cc2oc3cc(OCCCCN(CC)CCCC)c(OC)c(CC=C(C)C)c3c(=O)c2c(O)c1CC=C(C)C,> 16
6,COc1c(OCCCCNC(=N)N)cc2oc3cc(OCCCCNC(=N)N)c(CC=C(C)C)c(O)c3c(=O)c2c1CC=C(C)C,20.5

# Test system: Staphylococcus aureus
# Test: Induction of membrane permeabilization in clinical isolates of Staphylococcus aureus DM4001 at MIC by SYTOX green uptake assay
# Format: functional
# Settings: not given
# Outline: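 Exponential-phase cells washed twice in 20 mM PBS pH 7 and adjusted to OD620 0.09. Given 3 µM SYTOX Green and kept in the dark until fluorescence was stable, then compound added. Fluorescence followed in a stirred cuvette at ex 504/em 523 nm. Melittin 10 µg/mL was the positive control. Run at least twice; one run reported.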
row,Compound,Activity [cps]
1,COc1c(OCCCCN2CCSCC2)cc2oc3cc(OCCCCN4CCSCC4)c(CC=C(C)C)c(O)c3c(=O)c2c1CC=C(C)C,7129
2,COc1c(OCCCCN2CCCC2)cc2oc3cc(OCCCCN4CCCC4)c(CC=C(C)C)c(O)c3c(=O)c2c1CC=C(C)C,814
3,CCN(C)CCCCOc1cc2oc3cc(OCCCCN(C)CC)c(OC)c(CC=C(C)C)c3c(=O)c2c(O)c1CC=C(C)C,12456
4,CCCN(CCC)CCCCOc1cc2oc3cc(OCCCCN(CCC)CCC)c(OC)c(CC=C(C)C)c3c(=O)c2c(O)c1CC=C(C)C,53637
5,CCCCN(C)CCCCOc1cc2oc3cc(OCCCCN(C)CCCC)c(OC)c(CC=C(C)C)c3c(=O)c2c(O)c1CC=C(C)C,114095
6,CCCCN(CC)CCCCOc1cc2oc3cc(OCCCCN(CC)CCCC)c(OC)c(CC=C(C)C)c3c(=O)c2c(O)c1CC=C(C)C,64790
7,COc1c(OCCCCNC(=N)N)cc2oc3cc(OCCCCNC(=N)N)c(CC=C(C)C)c(O)c3c(=O)c2c1CC=C(C)C,68378

# Test system: Staphylococcus aureus
# Test: Induction of membrane permeabilization in clinical isolates of Staphylococcus aureus DM4001 assessed as ATP leakage at MIC incubated for 10 mins by firefly luciferase based luminometry analysis
# Format: functional
# Settings: not given
# Outline: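 Exponential-phase cells washed twice in 20 mM PBS pH 7 and set to OD620 0.3. Exposed 10 min at 37 °C, then spun at 4000 rpm for 5 min. Supernatant mixed with luciferase reagent (1 mM DTT, 0.5 mM D-luciferin, 1.25 µg/mL firefly luciferase). Luminescence read over 30 cycles.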
row,Compound,Activity [nM]
1,COc1c(OCCCCN2CCSCC2)cc2oc3cc(OCCCCN4CCSCC4)c(CC=C(C)C)c(O)c3c(=O)c2c1CC=C(C)C,5
2,COc1c(OCCCCN2CCCC2)cc2oc3cc(OCCCCN4CCCC4)c(CC=C(C)C)c(O)c3c(=O)c2c1CC=C(C)C,465
3,CCN(C)CCCCOc1cc2oc3cc(OCCCCN(C)CC)c(OC)c(CC=C(C)C)c3c(=O)c2c(O)c1CC=C(C)C,1734
4,CCCN(CCC)CCCCOc1cc2oc3cc(OCCCCN(CCC)CCC)c(OC)c(CC=C(C)C)c3c(=O)c2c(O)c1CC=C(C)C,5123
5,CCCCN(C)CCCCOc1cc2oc3cc(OCCCCN(C)CCCC)c(OC)c(CC=C(C)C)c3c(=O)c2c(O)c1CC=C(C)C,8862
6,CCCCN(CC)CCCCOc1cc2oc3cc(OCCCCN(CC)CCCC)c(OC)c(CC=C(C)C)c3c(=O)c2c(O)c1CC=C(C)C,12480
7,COc1c(OCCCCNC(=N)N)cc2oc3cc(OCCCCNC(=N)N)c(CC=C(C)C)c(O)c3c(=O)c2c1CC=C(C)C,2237

# Test system: not listed separately
# Test: Hemolytic activity against New Zealand white rabbit RBC after 1 hr by microplate reader analysis
# Format: ADME, cell-based, Oryctolagus cuniculus, Erythrocyte
# Settings: rabbit red blood cells
# Outline: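 Rabbit RBCs spun from serum at 3,000 rpm for 10 min and washed twice in PBS. Mixed with compound in DMF at 4% v/v RBCs, 1 h at 37 °C. After centrifugation, hemoglobin in the supernatant read at 576 nm. 2% Triton X-100 was the positive control and 1% DMF the negative control.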
row,Compound,HC50 at 1 h [µg/mL]
1,COc1c(OCCCCN2CCSCC2)cc2oc3cc(OCCCCN4CCSCC4)c(CC=C(C)C)c(O)c3c(=O)c2c1CC=C(C)C,> 200
2,COc1c(OCCCCn2ccnc2)cc2oc3cc(OCCCCn4ccnc4)c(CC=C(C)C)c(O)c3c(=O)c2c1CC=C(C)C,> 200
3,CCN(C)CCCCOc1cc2oc3cc(OCCCCN(C)CC)c(OC)c(CC=C(C)C)c3c(=O)c2c(O)c1CC=C(C)C,25.1
4,CCCN(CCC)CCCCOc1cc2oc3cc(OCCCCN(CCC)CCC)c(OC)c(CC=C(C)C)c3c(=O)c2c(O)c1CC=C(C)C,> 200
5,CCCCN(C)CCCCOc1cc2oc3cc(OCCCCN(C)CCCC)c(OC)c(CC=C(C)C)c3c(=O)c2c(O)c1CC=C(C)C,60.5
6,CCCCN(CC)CCCCOc1cc2oc3cc(OCCCCN(CC)CCCC)c(OC)c(CC=C(C)C)c3c(=O)c2c(O)c1CC=C(C)C,> 200
7,COc1c(OCCCCNC(=N)N)cc2oc3cc(OCCCCNC(=N)N)c(CC=C(C)C)c(O)c3c(=O)c2c1CC=C(C)C,64.1

# Test system: Staphylococcus aureus
# Test: Antibacterial activity against clinical isolates of methicillin-resistant Staphylococcus aureus DM21455 after 24 hrs by […]
# Format: functional
# Settings: DM21455, 24 h
row,Compound,MIC [µg/mL]
1,COc1c(OCCCCN2CCSCC2)cc2oc3cc(OCCCCN4CCSCC4)c(CC=C(C)C)c(O)c3c(=O)c2c1CC=C(C)C,> 50
2,COc1c(OCCCCn2ccnc2)cc2oc3cc(OCCCCn4ccnc4)c(CC=C(C)C)c(O)c3c(=O)c2c1CC=C(C)C,> 50
3,COc1c(OCCCCN2CCCC2)cc2oc3cc(OCCCCN4CCCC4)c(CC=C(C)C)c(O)c3c(=O)c2c1CC=C(C)C,1.56
4,CCN(C)CCCCOc1cc2oc3cc(OCCCCN(C)CC)c(OC)c(CC=C(C)C)c3c(=O)c2c(O)c1CC=C(C)C,1.56
5,CCCN(CCC)CCCCOc1cc2oc3cc(OCCCCN(CCC)CCC)c(OC)c(CC=C(C)C)c3c(=O)c2c(O)c1CC=C(C)C,25
6,CCCCN(C)CCCCOc1cc2oc3cc(OCCCCN(C)CCCC)c(OC)c(CC=C(C)C)c3c(=O)c2c(O)c1CC=C(C)C,25
7,CCCCN(CC)CCCCOc1cc2oc3cc(OCCCCN(CC)CCCC)c(OC)c(CC=C(C)C)c3c(=O)c2c(O)c1CC=C(C)C,25
8,COc1c(OCCCCNC(=N)N)cc2oc3cc(OCCCCNC(=N)N)c(CC=C(C)C)c(O)c3c(=O)c2c1CC=C(C)C,6.25

# Test system: Staphylococcus aureus
# Test: Antibacterial activity against clinical isolates of methicillin-resistant Staphylococcus aureus DM9808R after 24 hrs by […]
# Format: functional
# Settings: not given
row,Compound,MIC [µg/mL]
1,COc1c(OCCCCN2CCSCC2)cc2oc3cc(OCCCCN4CCSCC4)c(CC=C(C)C)c(O)c3c(=O)c2c1CC=C(C)C,> 50
2,COc1c(OCCCCn2ccnc2)cc2oc3cc(OCCCCn4ccnc4)c(CC=C(C)C)c(O)c3c(=O)c2c1CC=C(C)C,> 50
3,COc1c(OCCCCN2CCCC2)cc2oc3cc(OCCCCN4CCCC4)c(CC=C(C)C)c(O)c3c(=O)c2c1CC=C(C)C,1.56
4,CCN(C)CCCCOc1cc2oc3cc(OCCCCN(C)CC)c(OC)c(CC=C(C)C)c3c(=O)c2c(O)c1CC=C(C)C,6.25
5,CCCN(CCC)CCCCOc1cc2oc3cc(OCCCCN(CCC)CCC)c(OC)c(CC=C(C)C)c3c(=O)c2c(O)c1CC=C(C)C,50
6,CCCCN(C)CCCCOc1cc2oc3cc(OCCCCN(C)CCCC)c(OC)c(CC=C(C)C)c3c(=O)c2c(O)c1CC=C(C)C,50
7,CCCCN(CC)CCCCOc1cc2oc3cc(OCCCCN(CC)CCCC)c(OC)c(CC=C(C)C)c3c(=O)c2c(O)c1CC=C(C)C,6.25
8,COc1c(OCCCCNC(=N)N)cc2oc3cc(OCCCCNC(=N)N)c(CC=C(C)C)c(O)c3c(=O)c2c1CC=C(C)C,6.25

# Test system: Bacillus cereus
# Test: Antibacterial activity against clinical isolates of Bacillus cereus ATCC 11778 after 24 hrs by […]
# Format: functional
# Settings: ATCC 11778, 24 h
row,Compound,MIC [µg/mL]
1,COc1c(OCCCCN2CCSCC2)cc2oc3cc(OCCCCN4CCSCC4)c(CC=C(C)C)c(O)c3c(=O)c2c1CC=C(C)C,> 50
2,COc1c(OCCCCn2ccnc2)cc2oc3cc(OCCCCn4ccnc4)c(CC=C(C)C)c(O)c3c(=O)c2c1CC=C(C)C,> 50
3,COc1c(OCCCCN2CCCC2)cc2oc3cc(OCCCCN4CCCC4)c(CC=C(C)C)c(O)c3c(=O)c2c1CC=C(C)C,6.25
4,CCN(C)CCCCOc1cc2oc3cc(OCCCCN(C)CC)c(OC)c(CC=C(C)C)c3c(=O)c2c(O)c1CC=C(C)C,6.25
5,CCCN(CCC)CCCCOc1cc2oc3cc(OCCCCN(CCC)CCC)c(OC)c(CC=C(C)C)c3c(=O)c2c(O)c1CC=C(C)C,50
6,CCCCN(C)CCCCOc1cc2oc3cc(OCCCCN(C)CCCC)c(OC)c(CC=C(C)C)c3c(=O)c2c(O)c1CC=C(C)C,25
7,CCCCN(CC)CCCCOc1cc2oc3cc(OCCCCN(CC)CCCC)c(OC)c(CC=C(C)C)c3c(=O)c2c(O)c1CC=C(C)C,25
8,COc1c(OCCCCNC(=N)N)cc2oc3cc(OCCCCNC(=N)N)c(CC=C(C)C)c(O)c3c(=O)c2c1CC=C(C)C,6.25
